Data taken from ChEMBL document CHEMBL4402562, “Discovery of Novel Peptidomimetic Boronate ClpP Inhibitors with Noncanonical Enzyme Mechanism as Potent Virulence Blockers in Vitro and in Vivo” (J Med Chem, 2020).
The source made the active and inactive calls. The calls are words filed in the database; no cut-off is given here.

Assays:
Staphylococcus aureus [1] = test: (§1) Antivirulence activity against methicillin-resistant Staphylococcus aureus ATCC 33591 infected in BALB/c mouse model of skin abscess assessed as effect on bacterial recovery levels at 1.5 to 3 mg/kg injected into shaved area of skin once daily for 4 days measured after 12 hrs post last dose; assay type: functional, organism-based
How it was run: (§2)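 Female BALB/c mice, 6-8 weeks, n=5 per group, backs shaved and depilated 1 day before; 50 µL subcutaneous 1.7 × 10⁹ CFU/mL MRSA ATCC 33591. From 6 h post-infection, 40 µL vehicle, vancomycin 3 mg/kg, or compound 1.5 or 3 mg/kg injected at infection site once daily for 4 days; weight recorded daily. Skin homogenised in saline 12 h after last dose, plated on LB agar 37 °C ≥16 h; log10 CFU/abscess; t-test.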

Staphylococcus aureus [2] = test: as §1, with “reduction in heart histopathological changes” for “effect on bacterial recovery levels”, “dose by hematoxylin and eosin staining based optical microscopy” for “dose”; assay type: functional, organism-based
How it was run: (§3)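 Same MRSA ATCC 33591 skin-abscess model in female BALB/c mice (n=5/group), 40 µL compound at 1.5 or 3 mg/kg injected into the infected shaved skin once daily for 4 days. On day 4 infected skin and heart, liver, spleen, lung, kidney fixed in 4% paraformaldehyde, embedded, sectioned, H&E stained and examined by microscopy; PBS-treated uninfected and vehicle controls.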

[3] = biological target: T1, ATP-dependent Clp protease proteolytic subunit (Staphylococcus aureus (strain NCTC 8325)) (UniProt Q2G036); test: Inhibition of N-terminal His6-sumo-tagged full length Staphylococcus aureus ClpP expressed in Escherichia coli […] (DE3) assessed as Kinact/Ki ratio […] and measured after 1 hr by fluorescence based assay
T1 sequence (whole entry): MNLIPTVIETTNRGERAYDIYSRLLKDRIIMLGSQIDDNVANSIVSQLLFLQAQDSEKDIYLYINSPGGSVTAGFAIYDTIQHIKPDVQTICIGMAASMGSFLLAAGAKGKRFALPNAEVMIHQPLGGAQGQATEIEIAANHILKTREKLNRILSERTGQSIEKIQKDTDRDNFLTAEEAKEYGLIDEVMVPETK

[4] = Toxicity in BALB/c mouse model of skin abscess infected with methicillin-resistant Staphylococcus aureus ATCC 33591 assessed as induction of adverse effects at 1.5 to 3 mg/kg injected into shaved area of skin once daily for 4 days measured every day; assay type: organism-based; conditions: in vivo, other, 96 h; how it was run: as §2
[5] = Induction of hemolysis in sheep erythrocytes by measuring hemoglobin release incubated for 15 mins; assay type: cell-based, Ovis aries, Erythrocyte
How it was run: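 Serially diluted compound mixed directly with 2% sheep erythrocytes in 10 mM Tris pH 7.4, 0.9% NaCl. Buffer served as negative and water as positive control. After 1,500 rpm, 15 min spin, released hemoglobin read at 545 nm. Three experiments, triplicate tubes.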

Staphylococcus aureus [6] = test: as §1, with “reduction in skin inflammation” for “effect on bacterial recovery levels”, “dose by hematoxylin and eosin staining based optical microscopy” for “dose”; assay type: functional, organism-based; how it was run: as §3
[7] = Toxicity in BALB/c mouse model of skin abscess infected with methicillin-resistant Staphylococcus aureus ATCC 33591 assessed as effect on LDH levels at 1.5 to 3 mg/kg injected into shaved area of skin once daily for 4 days; assay type: organism-based; conditions: in vivo, other, 96 h
How it was run: (§4)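 Infected BALB/c mice (n=5/group) dosed 1.5 or 3 mg/kg into the infected skin once daily for 4 days; blood collected on day 4 and day 14, centrifuged 3,500 rpm 15 min, serum biochemistry analysed.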

[8] = Toxicity in BALB/c mouse model of skin abscess infected with methicillin-resistant Staphylococcus aureus ATCC 33591 assessed as effect on alkaline phosphatase levels at 1.5 to 3 mg/kg injected into shaved area of skin once daily for 4 days; assay type: organism-based; conditions: in vivo, other, 96 h; how it was run: as §4
[9] = Toxicity in BALB/c mouse model of skin abscess infected with methicillin-resistant Staphylococcus aureus ATCC 33591 assessed as increase in direct bilirubin levels at 1.5 to 3 mg/kg injected into shaved area of skin once daily for 4 days measured on day 14; assay type: organism-based; conditions: in vivo, other, 96 h; how it was run: as §4
Staphylococcus aureus [10] = test: Inhibition of virulence-related genes expression in methicillin-resistant Staphylococcus aureus ATCC 33591 assessed as reduction in aur expression at 4 to 16 uM by qPCR analysis relative to control; assay type: functional, organism-based
How it was run: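 Total RNA from 2×10⁸ CFU treated MRSA by liquid-nitrogen freeze-thaw and TRIzol; qPCR relative to gyrB endogenous control; three experiments, triplicate wells.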

[11] = biological target: T2, ATP-dependent Clp protease proteolytic subunit (Staphylococcus aureus (strain NCTC 8325), UniProt Q2G036); test: (§5) Inhibition of N-terminal His6-sumo-tagged full length Staphylococcus aureus ClpP expressed in Escherichia coli BL2 (DE3) pre-incubated for 10 mins before Suc-LY-AMC addition and measured after 1 hr by fluorescence based assay
T2 sequence (Q2G036 whole entry): T1 sequence (whole entry)
How it was run: (§6)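 SaClpP (1 μM monomer) in 100 mM Hepes pH 7.0, 100 mM NaCl. Preincubated 10 min at RT with inhibitor, two-fold dilutions over 8 steps from 100 μM. Suc-LY-AMC at 200 μM, 380/440 nm recorded for 1 h at 37 °C, slopes normalized to DMSO. For kinact/Ki, inhibitor premixed with substrate and reaction started by enzyme, fitted by least squares. Thrice, triplicate wells.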

[12] = biological target: T1, ATP-dependent Clp protease proteolytic subunit (Staphylococcus aureus (strain NCTC 8325)); test: as §5; how it was run: as §6
[13] = Toxicity in BALB/c mouse model of skin abscess infected with methicillin-resistant Staphylococcus aureus ATCC 33591 assessed as effect on uric acid levels at 1.5 to 3 mg/kg injected into shaved area of skin once daily for 4 days; assay type: organism-based; conditions: in vivo, other, 96 h; how it was run: as §4
[14] = biological target: T1, ATP-dependent Clp protease proteolytic subunit (Staphylococcus aureus (strain NCTC 8325)); test: as §5, with “[…] assessed as enzyme activity recovery level at 20-fold molar excess” for “(DE3)”, “hr followed by dialysis up to 72 hrs” for “hr”, “assay relative to control” for “assay”; parameters: scale not given: the % may be the effect or the level left
How it was run: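 ClpP (1 μM, 100 mM Hepes pH 7.0, 100 mM NaCl) incubated 1 h at RT with 20-fold molar excess inhibitor or DMSO. Dialyzed at 4 °C, buffer changed after 6 h and then every 24 h. Aliquots assayed for peptidase activity with Suc-LY-AMC. Thrice, single sample.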

Staphylococcus aureus [15] = test: as §1, with “reduction in kidney histopathological changes” for “effect on bacterial recovery levels”, “dose by hematoxylin and eosin staining based optical microscopy” for “dose”; assay type: functional, organism-based; how it was run: as §3
[16] = Toxicity in BALB/c mouse model of skin abscess infected with methicillin-resistant Staphylococcus aureus ATCC 33591 assessed as increase in direct bilirubin levels at 1.5 to 3 mg/kg injected into shaved area of skin once daily for 4 days; assay type: organism-based; conditions: in vivo, other, 96 h; how it was run: as §4
Staphylococcus aureus [17] = test: Growth inhibition of methicillin-resistant Staphylococcus aureus ATCC 33591 up to 64 uM incubated for 18 hrs by broth microdilution method; assay type: functional, organism-based
How it was run: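 MRSA ATCC 33591 at ~5×10⁵ CFU/mL in MHB with graded compound concentrations vs DMSO; OD600 growth curves over 18 h; three experiments, triplicate wells. MIC by CLSI broth microdilution in CAMHB, 0.5-256 µg/mL, 18 h at 37 °C, lowest concentration with no visible growth.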

CC(C)C[C@H](NC(=O)[C@H](Cc1c[nH]c2ccccc12)NC(=O)c1cc(Cl)ccc1Cl)B(O)O
Activity (Staphylococcus aureus [1]): Active
Activity (Staphylococcus aureus [2]): Active
Ratio [3]: 16.7 ×10² /s.M
Activity [4]: Non-Toxic
HC50 at 0.25 h [5]: > 500 µM
Activity (Staphylococcus aureus [6]): Active
Activity [7]: Non-Toxic
Activity [8]: Non-Toxic
Activity [9]: Non-Toxic
inhibition (Staphylococcus aureus [10]): Active
IC50 [11]: 900 nM
inhibition [12]: Dose-dependent effect
Activity [13]: Non-Toxic
Activity [14]: 100%
Activity (Staphylococcus aureus [15]): Active
Activity [16]: Toxic
growth inhibition (GI) (Staphylococcus aureus [17]): inactive
